Bioassay records (PubChem)
SKKanGAS inh: SKKanGAS growth inhibition. actives 1.3% (n = 300,000). AID 1662. S. pyogenes SKKanGAS, kanamycin growth, BacTiter-Glo, 6 h. inhibition, % at 7.5 µM;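 active means mean replicate score, as percent of positive control median, at least 50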;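 further: strain carries kanamycin resistance gene driven by streptokinase promoter and grows in 40 µg/ml kanamycin; loss of luminescence reflects streptokinase promoter inhibition or plain growth inhibition; 0% = median of DMSO wells and 100% = positive control at its reference dose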
T cruzi inh: T. cruzi replication inhibition. T. cruzi beta-gal in NIH3T3, luminescence, 90 h. actives 1.4% (n = 300,000). inhibition, % (test concentration not listed);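 active means mean inhibition across valid replicates above about 55%, limit read from the data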;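 further: signal also drops with host cell toxicity which is not excluded here; 0% = plate median of DMSO wells and 100% = zero luminescence signal; higher percent means less beta-gal luminescence so fewer parasites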
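Material: NIH/3T3 host cells with β-galactosidase reporter T. cruzi; Input: 5,000 host fibroblasts per well; Medium: DMEM, 2% fetal bovine serum; Compound: 50 nL DMSO compound solution per well; Schedule: 3 h host attachment, then at least 90 h co-culture; Detection: luminescent β-galactosidase signal after 60 min lysis.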
PfHsp90 yeast 2: reduces growth (ATP signal) of yeast expressing P. falciparum Hsp90; actives 0.32% (n = 310,000); inhibition, % at 9.4 µM; AID 504621; S. cerevisiae expressing PfHsp90, BacTiter-Glo ATP, 48 h; yeast lacking PDR1 and PDR3 efflux regulators;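 active means every replicate shows inhibition above about 80%, whatever the replicate mean, limit read from the data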;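 further: 0% = DMSO neutral controls and 100% = 20 µM radicicol positive controls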
CSC inhib: blocks cancer stem cells. inhibition, % at 7.5 µM. cancer stem cell-like cells viability, luminescence. actives 1.1% (n = 300,000); in the data active means inhibition above about 75%; tested in HMLE shEcad cells
Beta apoptosis: beta cell apoptosis inhibition; AID 435005; INS-1E cytokine-induced death, ATP luminescence, 48 h; percent of positive-control rescue, neutral wells zero; protection from apoptosis, % (no concentration beside the values); actives 0.8% (n = 300,000);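 active means Every replicate reaches about 75%, or at least half do and their mean reaches it too, limit read from the data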;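 further: 0% = cytokine-treated negative control wells and 100% = positive control rescue; higher means more ATP so stronger rescue from cytokine killing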
HIF activator: HIF pathway transcriptional activation; U2OS HRE-luciferase reporter, luminescence; normalized: DMSO 0%, desferrioxamine 100%; activation, % at 7.5 µM (by protocol); actives 0.32% (n = 300,000); AID 1910;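 active means mean activation of at least 10% of the iron chelator positive control signal, with at least half of replicates also reaching 10%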
An asterisk follows results filed as active. An excerpt weighted towards active compounds, which were near 3.6% of everything screened.

For Clc1ccc2sc(C3CCNCC3)nc2c1 the results were SKKanGAS inh -1.4, T cruzi inh 21.1, PfHsp90 yeast 2 -10.9, CSC inhib -0.2, Beta apoptosis -2.5 and HIF activator 2.3.
Screening COC(=O)c1ccc(C(C(=O)NC2CCCCC2)N(CCN2CCOCC2)C(=O)Cc2cccs2)cc1 (stereo not given) returned SKKanGAS inh 0.2, T cruzi inh -3.5, PfHsp90 yeast 2 7.9, CSC inhib -2.0, Beta apoptosis -2.2 and HIF activator -0.1.
CCC(C)C1NC(=O)C(NC(=O)C(CC(C)C)N(C)C(=O)C2CCCN2C(=O)C(C)O)C(C)OC(=O)C(Cc2ccc(OC)cc2)N(C)C(=O)C2CCCN2C(=O)C(CC(C)C)NC(=O)[C@H](C)C(=O)[C@H](C(C)C)OC(=O)CC1O (stereo not given in full) was read as PfHsp90 yeast 2 -17.5.
O=C(O)C1CC2(Cl)C(Cl)=C(Cl)C1(Cl)C2(Cl)Cl (stereo not given) was read as PfHsp90 yeast 2 11.4.
For CCCCCCC[n+]1ccc(-c2cc[n+](CCCCCCC)cc2)cc1 the results were SKKanGAS inh 5.4, T cruzi inh -36.9, PfHsp90 yeast 2 18.5, CSC inhib 0.4, Beta apoptosis 102.5* and HIF activator 0.1.
Screening C=CCn1c(O)c(C(CC)=Nc2ccc(N(CC)CC)cc2)c(=O)[nH]c1=O returned SKKanGAS inh 101.4*, T cruzi inh 3.8, CSC inhib 18.3, Beta apoptosis -3.2 and HIF activator -0.5.
Screening Fc1ccc(C2=CCN(C(c3ccc(Cl)cc3)c3nnnn3Cc3ccccc3)CC2)cc1 (stereo not given) returned SKKanGAS inh -8.2, T cruzi inh 37.6, PfHsp90 yeast 2 -1.6, CSC inhib 2.4, Beta apoptosis -0.7 and HIF activator -0.2.
For COc1ccc(N2C(=O)NC(=O)/C(=C\c3ccc([N+](=O)[O-])s3)C2=O)cc1 the results were SKKanGAS inh 6.6, T cruzi inh 60.1*, PfHsp90 yeast 2 22.6, CSC inhib 6.3, Beta apoptosis 0.9 and HIF activator 0.1.
`Cc1cc(C)c2c(ccc3cccc[n+]32)c1` gave SKKanGAS inh -6.4, T cruzi inh 13.0, CSC inhib -10.8, Beta apoptosis 82.1* and HIF activator 1.2.
Screening Fc1ccc(Cn2nnnc2C(c2ccc(Cl)cc2)N2CC=C(c3ccc(F)cc3)CC2)cc1 (stereo not given) returned SKKanGAS inh -7.5, T cruzi inh 69.0*, PfHsp90 yeast 2 16.9, CSC inhib 9.2, Beta apoptosis -0.7 and HIF activator -0.3.
`CCCCCCOc1ccc(CN2CCN(CC)CC2)cc1` gave SKKanGAS inh 8.5, T cruzi inh 65.0*, PfHsp90 yeast 2 2.7, CSC inhib 72.9, Beta apoptosis 6.9 and HIF activator -0.1.
Screening C[C@@H]1C[C@H]2OC(=O)C3(CO3)[C@H]2[C@H](O)[C@]2(C)C(=O)C3OC3[C@@H]12 (stereo not given in full) returned SKKanGAS inh -3.3, T cruzi inh -41.3, CSC inhib 58.3, Beta apoptosis -7.5 and HIF activator 2.0.
O=P1(c2ccccc2)Nc2ccccc2N1c1ccccc1 (stereo not given) was read as PfHsp90 yeast 2 -0.4.
For Nc1ncnc2c1ccn2[C@@H]1O[C@H](CO)[C@@H](O)[C@H]1O the results were SKKanGAS inh -1.4, T cruzi inh 85.6*, PfHsp90 yeast 2 0.0, CSC inhib -5.1 and HIF activator -2.7.
`CC(OC(=O)c1cn(C)c2ccccc12)C(=O)N(C)c1ccccc1` (stereo not given) gave PfHsp90 yeast 2 -4.6.
COC(=O)C1=C(c2ccc(OC(F)(F)F)cc2)C[C@@H]2CC[C@H]1N2C(=O)NCc1cc(C)oc1C(F)(F)F was read as PfHsp90 yeast 2 5.2, CSC inhib 14.5 and Beta apoptosis -5.3.
Screening CCCCCn1c(=O)c(C(=O)Nc2ncccc2C)c(O)c2ccccc21 returned SKKanGAS inh 101.2*, T cruzi inh 27.9, PfHsp90 yeast 2 28.5, CSC inhib -2.7, Beta apoptosis 88.5* and HIF activator 0.5.
